Legend:
Type in all cases: ADME, organism-based
Liver [1] = experiment: Biodistribution in Kunming mouse liver at 1 uCi, iv after 240 mins by gamma counting; details: in vivo, 4 h
Method in brief: (§1)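 125I-labeled tracer given intravenously to normal mice. Organs and blood were sampled at 2, 15, 30, 60, 120 and 240 min after injection. Uptake is expressed as % ID/g, averaged over 5 mice ± SD.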

Blood [2] = experiment: Biodistribution in Kunming mouse blood at 1 uCi, iv after 30 mins by gamma counting; details: in vivo, 0.5 h; method in brief: as §1
Blood [3] = experiment: Biodistribution in Kunming mouse blood at 1 uCi, iv after 240 mins by gamma counting; details: in vivo, 4 h; method in brief: as §1
Muscle tissue [4] = experiment: Biodistribution in Kunming mouse muscle at 1 uCi, iv after 15 mins by gamma counting; details: in vivo, 0.25 h; method in brief: as §1
Spleen [5] = experiment: Biodistribution in Kunming mouse spleen at 1 uCi, iv after 120 mins by gamma counting; details: in vivo, 2 h; method in brief: as §1
Stomach = experiment: Biodistribution in Kunming mouse stomach assessed per organ at 1 uCi, iv after 15 mins by gamma counting; details: in vivo, 0.25 h
Method in brief: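 Radioiodinated tracers given intravenously to normal mice; organs taken at 2, 15, 30, 60, 120 and 240 min after injection. Uptake expressed as % ID/g, mean ± SD of 5 mice; stomach values carry a table footnote.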

Blood [6] = experiment: Biodistribution in Kunming mouse blood at 1 uCi, iv after 2 mins by gamma counting; details: in vivo; method in brief: as §1
Heart [7] = experiment: Biodistribution in Kunming mouse heart at 1 uCi, iv after 240 mins by gamma counting; details: in vivo, 4 h; method in brief: as §1
Spleen [8] = experiment: Biodistribution in Kunming mouse spleen at 1 uCi, iv after 30 mins by gamma counting; details: in vivo, 0.5 h; method in brief: as §1
Liver [9] = experiment: Biodistribution in Kunming mouse liver at 1 uCi, iv after 15 mins by gamma counting; details: in vivo, 0.25 h; method in brief: as §1
Liver [10] = experiment: Biodistribution in Kunming mouse liver at 1 uCi, iv after 60 mins by gamma counting; details: in vivo, 1 h; method in brief: as §1
Brain [11] = experiment: Biodistribution in Kunming mouse brain at 1 uCi, iv after 15 mins by gamma counting; details: in vivo, 0.25 h; method in brief: as §1
Liver [12] = experiment: Biodistribution in Kunming mouse liver at 1 uCi, iv after 120 mins by gamma counting; details: in vivo, 2 h; method in brief: as §1
Heart [13] = experiment: Biodistribution in Kunming mouse heart at 1 uCi, iv after 2 mins by gamma counting; details: in vivo; method in brief: as §1
Blood [14] = experiment: Biodistribution in Kunming mouse blood at 1 uCi, iv after 15 mins by gamma counting; details: in vivo, 0.25 h; method in brief: as §1
Lung = experiment: Biodistribution in Kunming mouse lung at 1 uCi, iv after 30 mins by gamma counting; details: in vivo, 0.5 h; method in brief: as §1
Spleen [15] = experiment: Biodistribution in Kunming mouse spleen at 1 uCi, iv after 2 mins by gamma counting; details: in vivo; method in brief: as §1
Heart [16] = experiment: Biodistribution in Kunming mouse heart at 1 uCi, iv after 60 mins by gamma counting; details: in vivo, 1 h; method in brief: as §1
Kidney [17] = experiment: Biodistribution in Kunming mouse kidney at 1 uCi, iv after 240 mins by gamma counting; details: in vivo, 4 h; method in brief: as §1
Heart [18] = experiment: Biodistribution in Kunming mouse heart at 1 uCi, iv after 30 mins by gamma counting; details: in vivo, 0.5 h; method in brief: as §1
Muscle tissue [19] = experiment: Biodistribution in Kunming mouse muscle at 1 uCi, iv after 30 mins by gamma counting; details: in vivo, 0.5 h; method in brief: as §1
Muscle tissue [20] = experiment: Biodistribution in Kunming mouse muscle at 1 uCi, iv after 2 mins by gamma counting; details: in vivo; method in brief: as §1
Brain [21] = experiment: Biodistribution in Kunming mouse brain at 1 uCi, iv after 2 mins by gamma counting; details: in vivo; method in brief: as §1
Muscle tissue [22] = experiment: Biodistribution in Kunming mouse muscle at 1 uCi, iv after 240 mins by gamma counting; details: in vivo, 4 h; method in brief: as §1
Kidney [23] = experiment: Biodistribution in Kunming mouse kidney at 1 uCi, iv after 15 mins by gamma counting; details: in vivo, 0.25 h; method in brief: as §1
Brain [24] = experiment: Biodistribution in Kunming mouse brain at 1 uCi, iv after 240 mins by gamma counting; details: in vivo, 4 h; method in brief: as §1
Kidney [25] = experiment: Biodistribution in Kunming mouse kidney at 1 uCi, iv after 120 mins by gamma counting; details: in vivo, 2 h; method in brief: as §1
Brain [26] = experiment: Biodistribution in Kunming mouse brain at 1 uCi, iv after 120 mins by gamma counting; details: in vivo, 2 h; method in brief: as §1

- Drug uptake (Liver [1]): 7.65 % ID/g
- Drug uptake (Blood [2]): 4.9 % ID/g
- Drug uptake (Blood [3]): 2.78 % ID/g
- Drug uptake (Muscle tissue [4]): 2.62 % ID/g
- Drug uptake (Spleen [5]): 6.18 % ID/g
- Drug uptake (Stomach): 4.06 %ID
- Drug uptake (Blood [6]): 13.91 % ID/g
- Drug uptake (Heart [7]): 1.17 % ID/g
- Drug uptake (Spleen [8]): 7.12 % ID/g
- Drug uptake (Liver [9]): 18.05 % ID/g
- Drug uptake (Liver [10]): 12.3 % ID/g
- Drug uptake (Brain [11]): 2.29 % ID/g
- Drug uptake (Liver [12]): 9.3 % ID/g
- Drug uptake (Heart [13]): 12.64 % ID/g
- Drug uptake (Blood [14]): 5.82 % ID/g
- Drug uptake (Lung): 9.05 % ID/g
- Drug uptake (Spleen [15]): 6 % ID/g
- Drug uptake (Heart [16]): 1.53 % ID/g
- Drug uptake (Kidney [17]): 4.05 % ID/g
- Drug uptake (Heart [18]): 2.45 % ID/g
- Drug uptake (Muscle tissue [19]): 1.63 % ID/g
- Drug uptake (Muscle tissue [20]): 2.73 % ID/g
- Drug uptake (Brain [21]): 2.19 % ID/g
- Drug uptake (Muscle tissue [22]): 0.92 % ID/g
- Drug uptake (Kidney [23]): 9.31 % ID/g
- Drug uptake (Brain [24]): 0.21 % ID/g
- Drug uptake (Kidney [25]): 4.21 % ID/g
- Drug uptake (Brain [26]): 0.42 % ID/g
SMILES: COc1ccc(/C=C/C(=O)n2ccc3cc([125I])ccc32)cc1

From ChEMBL document CHEMBL1828568, “Novel imaging agents for β-amyloid plaque based on the N-benzoylindole core” (Bioorg Med Chem Lett, 2011)
